Series [1] has as its system human beings. Particulars: cited from earlier work.
The nature of series [2]: Plasma total GLP-2 concentration after subcutaneous GLP-2. The series is classed as in vivo, human beings. Particulars: 1500 μg of GLP-2 subcutaneously. An outline of the steps:
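Plasma total GLP-2 was measured during the study A visits in healthy men (randomized, single-blind crossover, visits 4 weeks apart). After an overnight fast, subjects received nasoduodenal formula feeding under a pancreatic clamp, then a single subcutaneous GLP-2 dose (1500 ug) or placebo at 9 AM. Sampling continued over the kinetic study.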

Series [3] relates to healthy men. The series is classed as in vivo, human beings. Particulars: study A. An outline of the steps: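 Six healthy normoglycemic, normolipidemic men took part in a randomized, single-blind crossover (visits 4 weeks apart). After an overnight fast, liquid mixed-macronutrient formula was infused nasoduodenally for 15 h from 4 AM. A pancreatic clamp (somatostatin, insulin, glucagon, growth hormone) started at 7 AM. At 9 AM came primed constant d3-leucine for 10 h plus s.c. GLP-2 1500 ug or placebo. AUC covered the first 3 h. Multicompartmental modelling gave FCR.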

For series [4], the system named is human beings. Particulars: intravenous infusion of native GLP-2, human beings; cited from earlier work.
Series [5] concerns healthy men. The format is in vivo, human beings. Particulars: study B. An outline of the steps:
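Six healthy men were studied in a randomized, single-blind crossover (visits 4 weeks apart). At 7 am they drank a liquid meal containing 120,000 IU retinyl palmitate, with no food thereafter. At 2 pm (T = 0, 7 h post-meal) they received s.c. GLP-2 1500 mcg or placebo, with blood sampled for 3 h. TRL TG, retinyl palmitate and apoB-48 were measured. Incremental AUC over 0–3 h used the T = 0 concentration as baseline.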

Setting [6] is: GLP-2 1500 μg s.c. single dose, n = 6, vs placebo P = .03.
The mark [7] stands for this setting: GLP-2 1500 μg s.c., n = 6, vs placebo P = .02.
The mark [8] stands for this setting: GLP-2 1500 mcg s.c. 7 h after meal, N = 6, vs placebo P = .002.

Regarding exenatide, the “effect on chylomicron secretion in human beings” value in series [1] is given as “reduces chylomicron secretion”.

Regarding glucagon-like peptide-2 [GLP-2], in series [2], the “GLP-2 concentration at 4 hours relative to the level at 2 hours” value is “approximately half”. Besides, the “plasma total GLP-2 concentration compared with placebo” value in series [2] (2 and 4 hours after administration) is listed as “significantly increased”. Moreover, in series [3] (setting [6]), the “plasma TG area under the concentration curve in the first 3 hours (AUC0-3)” value is listed as 3.1 ± 0.4 mmol/L/h and the “plasma TG peak concentration at 1 hour” value was 1.23 ± 0.20 mmol/L. In addition, in series [3] (setting [7]), the “TRL apoB-48 AUC0-3” value is on record as 19.3 ± 5.0 mg/L/h and the “TRL apoB-48 peak concentration 1 hour after administration” value is given as 9.5 ± 2.6 mg/L. Further, the “TRL TG peak concentration at 1 hour” value in series [3] (GLP-2 1500 μg s.c., n = 6, vs placebo P = .15) came out at 0.79 ± 0.09 mmol/L. For the same compound, the “TRL TG AUC0-3” value in series [3] (GLP-2 1500 μg s.c., n = 6, vs placebo P = .24) was determined as 1.9 ± 0.2 mmol/L/h. The “TRL apoB-100 mean concentration for the 10-hour kinetics study” value in series [3] (GLP-2 1500 μg s.c., n = 6, vs placebo P = .5) was 74.8 ± 7.4 mg/L. For the same compound, the “TRL apoB-100 AUC0-3” value in series [3] (GLP-2 1500 μg s.c., n = 6, vs placebo P = .95) was found to be 216 ± 21.9 mg/L/h. The “mean plasma glucagon concentration” value in series [3] (GLP-2 1500 μg s.c., pancreatic clamp, vs placebo P = .01) stood at 143.3 ± 14.2 pg/mL. For the same compound, the “mean plasma glucose concentration” value in series [3] (GLP-2 1500 μg s.c., pancreatic clamp, vs placebo P = .049) is given as 8.7 ± 0.3 mmol/L. In series [3] (during kinetic study), the “plasma FFA concentration, GLP-2 vs placebo” value is “no significant difference” and the “plasma insulin concentration, GLP-2 vs placebo” value was “no significant difference”. In addition, in series [4], the “effect on postprandial plasma TG and free fatty acid (FFA) concentrations” value is given as “increase”. Besides, the “plasma glucose concentration, GLP-2 vs placebo” value in series [5] is “no significant difference”. Also, in series [5] (setting [8]), the “TRL TG iAUC0-3” value was 0.28 ± 0.16 mmol/L/h and the “TRL retinyl palmitate iAUC0-3” value came out at 0.86 ± 0.21 µmol/L/h. For the same compound, in series [5] (GLP-2 1500 mcg s.c. 7 h after meal, n = 5, vs placebo P = .003), the “chylomicron (Sf > 400) retinyl palmitate peak concentration at 60 minutes” value is 0.38 ± 0.06 µmol/L. Further, the “TRL apoB-48 iAUC0-3” value in series [5] (GLP-2 1500 mcg s.c. 7 h after meal, n = 6, vs placebo P = .04) came to 1.45 ± 1.72 mg/L/h. In addition, the “TRL TG peak increment” value in series [5] (GLP-2 1500 mcg s.c. 7 h after meal, vs placebo P = .003) is on record as 0.42 ± 0.11. In series [5] (GLP-2 1500 mcg s.c. 7 h after meal, vs placebo P = .006), the “TRL apoB-48 peak increment” value worked out at 2.1 ± 0.8.

`N[C@@H](CC(=O)N1CCn2c(nnc2C(F)(F)F)C1)Cc1cc(F)c(F)cc1F` [sitagliptin]: in series [1] (acute), the “effect on chylomicron production in human beings” value was “acutely reduces chylomicron production”.

The values are drawn from publication PMC4316201 (Gastroenterology, 2014).
